Source: ChEMBL document CHEMBL2040798, “One-pot synthesis of novel isoindoline-1,3-dione derivatives bearing 1,2,4-triazole moiety and their preliminary biological evaluation” (Eur J Med Chem, 2012)

Tests used:
Pyricularia grisea = assay: Growth inhibition of Phyricularia oryzae Cav. at 150 mg/mL after 48 hrs by mycelium growth rate method; assay type: functional; parameters: dose or concentration left out as unconfirmed; conditions: read-out: GI
HepG2 [1] = assay: Cytotoxicity against human HepG2 cells after 48 hrs by MTT assay; assay type: functional, cell-based; conditions: HepG2, 48 h
Procedure, shortened: (§1)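 MTT assay. Cells kept in DMEM with 10% FBS. HepG2 seeded at 1 × 10^4 cells/well; A549, PC-3M and MKN45 at 1.6 × 10^4 cells/well. Attachment 24 h at 37 °C. Compounds diluted in medium from 10 mM DMSO stocks; 0.1% DMSO served as negative control. Exposure 48 h at 37 °C, then MTT for 3 h. Formazan dissolved in DMSO and read at 570 nm. IC50 from a concentration series; mean of three independent experiments.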

A549 [2] = assay: Cytotoxicity against human A549 cells after 48 hrs by MTT assay; assay type: functional, cell-based; conditions: A549, 48 h; procedure, shortened: as §1
MKN-45 = assay: Cytotoxicity against human MKN45 cells after 48 hrs by MTT assay; assay type: functional, cell-based; conditions: MKN-45, 48 h; procedure, shortened: as §1
[3] = Cytotoxicity against human PC3M cells after 48 hrs by MTT assay; assay type: functional, cell-based; conditions: PC-3M; procedure, shortened: as §1
HepG2 [4] = assay: Ratio of Fluorouracil IC50 to compound IC50 for human HepG2 cells; assay type: functional
HepG2 [5] = assay: Cell cycle arrest in human HepG2 cells assessed as S phase cells at 16 uM after 24 hrs by flow cytometry (reference value: 29.84%); assay type: functional
HepG2 [6] = assay: Cell cycle arrest in human HepG2 cells assessed as G2/M phase cells at 16 uM after 24 hrs by flow cytometry (reference value: 16.38%); assay type: functional
HepG2 [7] = assay: Cell cycle arrest in human HepG2 cells assessed as G0/G1 phase cells at 4 uM after 24 hrs by flow cytometry (reference value: 54.65%); assay type: functional
HepG2 [8] = assay: Cell cycle arrest in human HepG2 cells assessed as S phase cells at 4 uM after 24 hrs by flow cytometry (reference value: 29.84%); assay type: functional
HepG2 [9] = assay: Cell cycle arrest in human HepG2 cells assessed as G2/M phase cells at 4 uM after 24 hrs by flow cytometry (reference value: 16.38%); assay type: functional
HepG2 [10] = assay: Cell cycle arrest in human HepG2 cells assessed as Sub-G0 phase cells at 8 uM after 24 hrs by flow cytometry (reference value: 2.48%); assay type: functional
HepG2 [11] = assay: Cell cycle arrest in human HepG2 cells assessed as S phase cells at 8 uM after 24 hrs by flow cytometry (reference value: 29.84%); assay type: functional
HepG2 [12] = assay: Cell cycle arrest in human HepG2 cells assessed as Sub-G0 phase cells at 16 uM after 24 hrs by flow cytometry (reference value: 2.48%); assay type: functional
HepG2 [13] = assay: Cell cycle arrest in human HepG2 cells assessed as Sub-G0 phase cells at 4 uM after 24 hrs by flow cytometry (reference value: 2.48%); assay type: functional
HepG2 [14] = assay: Induction of apoptosis in human HepG2 cells after 24 hrs by flow cytometry; assay type: functional, cell-based
HepG2 [15] = assay: Cell cycle arrest in human HepG2 cells assessed as G0/G1 phase cells at 16 uM after 24 hrs by flow cytometry (reference value: 54.65%); assay type: functional
HepG2 [16] = assay: Cell cycle arrest in human HepG2 cells assessed as G2/M phase cells at 8 uM after 24 hrs by flow cytometry (reference value: 16.38%); assay type: functional
A549 [17] = assay: Ratio of Fluorouracil IC50 to compound IC50 for human A549 cells; assay type: functional
HepG2 [18] = assay: Cell cycle arrest in human HepG2 cells assessed as G0/G1 phase cells at 8 uM after 24 hrs by flow cytometry (reference value: 54.65%); assay type: functional

SMILES	inhibition of growth (Pyricularia grisea)	IC50 (HepG2 [1])	IC50 (A549 [2])	IC50 (MKN-45)	IC50 [3]	other results
CC(C)(C)C(=O)C(Oc1ccc(Cl)cc1)n1cncn1 (stereo not drawn) [TRIADIMEFON]	≥ 80%					
C#CCSc1nnc(CC)n1N1C(=O)c2ccccc2C1=O	≥ 60%	> 200 µM	> 200 µM	> 200 µM	> 200 µM	
O=c1[nH]cc(F)c(=O)[nH]1 [FLUOROURACIL]				41.7 µM	22.6 µM	
CCc1nnc(SCC(=O)c2ccc(Cl)cc2)n1N1C(=O)c2ccccc2C1=O	< 50%	> 200 µM	> 200 µM	> 200 µM	> 200 µM	
Cc1nnc(SCC(=O)c2ccccc2)n1N1C(=O)c2ccccc2C1=O	< 50%	> 200 µM	> 200 µM	> 200 µM	> 200 µM	
CCOC(=O)CSc1nnc(CC)n1N1C(=O)c2ccccc2C1=O	≥ 50%	> 200 µM	> 200 µM	> 200 µM	> 200 µM	
Cc1ccc(C(=O)CSc2nnc(C)n2N2C(=O)c3ccccc3C2=O)cc1	≥ 50%	> 200 µM	> 200 µM	> 200 µM	> 200 µM	
CCc1nnc(SC)n1N1C(=O)c2ccccc2C1=O	< 50%	> 200 µM	> 200 µM	> 200 µM	> 200 µM	
COc1ccc(C(=O)CSc2nnc(-c3cc(OC)c(OC)c(OC)c3)n2N2C(=O)c3ccccc3C2=O)cc1	< 50%	28.7 µM	30 µM	37.2 µM	32.8 µM	
COc1cc(-c2nnc(SCC(=O)c3ccc(F)c(F)c3)n2N2C(=O)c3ccccc3C2=O)cc(OC)c1OC	< 50%	> 200 µM	> 200 µM	> 200 µM	163 µM	
CCCc1nnc(SCC(=O)c2ccccc2)n1N1C(=O)c2ccccc2C1=O	< 50%	> 200 µM	> 200 µM	> 200 µM	> 200 µM	
COc1cc(-c2nnc(SCC(=O)c3ccc(C)cc3)n2N2C(=O)c3ccccc3C2=O)cc(OC)c1OC	< 50%	9.44 µM	6.76 µM	9.62 µM	11.7 µM	Ratio IC50 (HepG2 [4]): 4; Activity (HepG2 [5]): 21.07%; Activity (HepG2 [6]): 6.31%; Activity (HepG2 [7]): 40.73%; Activity (HepG2 [8]): 25.41%; Activity (HepG2 [9]): 14.4%; Activity (HepG2 [10]): 29.22%; Activity (HepG2 [11]): 17.5%; Activity (HepG2 [12]): 32.58%; Activity (HepG2 [13]): 15.05%; Activity (HepG2 [14]): Dose-dependent effect; Activity (HepG2 [15]): 36.7%; Activity (HepG2 [16]): 11.38%; Ratio IC50 (A549 [17]): 4; Activity (HepG2 [18]): 37.45%
C#CCSc1nnc(-c2cc(OC)c(OC)c(OC)c2)n1N1C(=O)c2ccccc2C1=O	< 50%	> 200 µM	> 200 µM	> 200 µM	> 200 µM	
COc1cc(-c2nnc(SCC(=O)c3ccccc3)n2N2C(=O)c3ccccc3C2=O)cc(OC)c1OC	≥ 60%	171 µM	> 200 µM	> 200 µM	> 200 µM	
C=CCSc1nnc(CC)n1N1C(=O)c2ccccc2C1=O	< 50%	> 200 µM	> 200 µM	> 200 µM	> 200 µM	
COc1cc(-c2nnc(SCc3ccccc3)n2N2C(=O)c3ccccc3C2=O)cc(OC)c1OC	< 50%	> 200 µM	> 200 µM	> 200 µM	> 200 µM	
CCOC(=O)CSc1nnc(-c2cc(OC)c(OC)c(OC)c2)n1N1C(=O)c2ccccc2C1=O	< 50%	> 200 µM	> 200 µM	> 200 µM	> 200 µM	
C=CCSc1nnc(CCC)n1N1C(=O)c2ccccc2C1=O	< 50%	> 200 µM	> 200 µM	> 200 µM	> 200 µM	
CCCc1nnc(SCc2ccccc2Cl)n1N1C(=O)c2ccccc2C1=O	< 50%	> 200 µM	> 200 µM	> 200 µM	> 200 µM	
CCOC(=O)CSc1nnc(C)n1N1C(=O)c2ccccc2C1=O	< 50%	> 200 µM	> 200 µM	> 200 µM	> 200 µM	

SMILES	inhibition of growth (Pyricularia grisea)	IC50 (HepG2 [1])	IC50 (A549 [2])	IC50 (MKN-45)	IC50 [3]	other results
CCc1nnc(SCc2ccccc2)n1N1C(=O)c2ccccc2C1=O	≥ 50%	> 200 µM	> 200 µM	> 200 µM	> 200 µM	
COc1cc(-c2nnc(SCC(=O)c3ccc(Cl)cc3)n2N2C(=O)c3ccccc3C2=O)cc(OC)c1OC	< 50%	22 µM	9.03 µM	26.6 µM	20.7 µM	
C=CCSc1nnc(-c2cc(OC)c(OC)c(OC)c2)n1N1C(=O)c2ccccc2C1=O	≥ 60%	> 200 µM	> 200 µM	> 200 µM	> 200 µM	
COc1cc(-c2nnc(SCC(=O)c3ccccc3C)n2N2C(=O)c3ccccc3C2=O)cc(OC)c1OC	< 50%	> 200 µM	144 µM	> 200 µM	> 200 µM	
CCCc1nnc(SCC(=O)c2ccc(C)cc2)n1N1C(=O)c2ccccc2C1=O	≥ 80%	> 200 µM	> 200 µM	> 200 µM	> 200 µM	
Cc1nnc(SCC(=O)c2ccc(Cl)cc2)n1N1C(=O)c2ccccc2C1=O	≥ 60%	> 200 µM	> 200 µM	> 200 µM	> 200 µM	
COc1cc(-c2nnc(SCc3ccccc3Cl)n2N2C(=O)c3ccccc3C2=O)cc(OC)c1OC	< 50%	> 200 µM	> 200 µM	> 200 µM	> 200 µM	
CCc1nnc(SCC(=O)c2ccccc2)n1N1C(=O)c2ccccc2C1=O	< 50%	> 200 µM	> 200 µM	> 200 µM	> 200 µM	
CCCc1nnc(SCc2ccccc2)n1N1C(=O)c2ccccc2C1=O	< 50%	> 200 µM	> 200 µM	> 200 µM	> 200 µM	
CCCc1nnc(SC)n1N1C(=O)c2ccccc2C1=O	< 50%	> 200 µM	> 200 µM	> 200 µM	> 200 µM	
CSc1nnc(C)n1N1C(=O)c2ccccc2C1=O	< 50%	> 200 µM	> 200 µM	> 200 µM	> 200 µM	
Cc1nnc(SCc2ccccc2Cl)n1N1C(=O)c2ccccc2C1=O	≥ 60%	> 200 µM	> 200 µM	> 200 µM	> 200 µM	
CCCc1nnc(SCC(=O)c2ccc(Cl)cc2)n1N1C(=O)c2ccccc2C1=O	< 50%	> 200 µM	> 200 µM	> 200 µM	> 200 µM	
Cc1nnc(SCc2ccccc2)n1N1C(=O)c2ccccc2C1=O	< 50%	> 200 µM	> 200 µM	> 200 µM	> 200 µM	
COc1cc(-c2nnc(SCC(=O)c3ccc(F)cc3)n2N2C(=O)c3ccccc3C2=O)cc(OC)c1OC	< 50%	> 200 µM	> 200 µM	126 µM	> 200 µM	
CCc1nnc(SCC(=O)c2ccc(C)cc2)n1N1C(=O)c2ccccc2C1=O	< 50%	> 200 µM	> 200 µM	> 200 µM	> 200 µM	
C#CCSc1nnc(CCC)n1N1C(=O)c2ccccc2C1=O	< 50%	> 200 µM	> 200 µM	> 200 µM	> 200 µM	
COc1cc(-c2nnc(SC)n2N2C(=O)c3ccccc3C2=O)cc(OC)c1OC	≥ 50%	> 200 µM	> 200 µM	> 200 µM	> 200 µM	
C#CCSc1nnc(C)n1N1C(=O)c2ccccc2C1=O	≥ 60%	> 200 µM	> 200 µM	> 200 µM	> 200 µM	
COc1cc(-c2nnc(SCC(=O)c3ccc(Br)cc3)n2N2C(=O)c3ccccc3C2=O)cc(OC)c1OC	≥ 60%	27.7 µM	16.1 µM	22.3 µM	22.6 µM	
